Compounds with a hit are over-represented: about 3.5% of the library has one in this group of screens.
MrgX1 antagonist – human MrgX1 receptor antagonism, primary screen | B-score at 10 µM | AID 588676 | hit rate 1.3% among 310,000 | Q96LB2 | MRGX1-HEK293 calcium flux, Fluo-4, BAM8-22 antagonism; active compounds read low;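 active = calcium-response B-score plate-corrected more than 3 library SD below zero, starting fluorescence within 5 deviations, no agonist response on first addition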;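 note: peak minus trough fluorescence over baseline after final BAM8-22 challenge near maximal dose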
Target sequence (Q96LB2 whole entry, looked up): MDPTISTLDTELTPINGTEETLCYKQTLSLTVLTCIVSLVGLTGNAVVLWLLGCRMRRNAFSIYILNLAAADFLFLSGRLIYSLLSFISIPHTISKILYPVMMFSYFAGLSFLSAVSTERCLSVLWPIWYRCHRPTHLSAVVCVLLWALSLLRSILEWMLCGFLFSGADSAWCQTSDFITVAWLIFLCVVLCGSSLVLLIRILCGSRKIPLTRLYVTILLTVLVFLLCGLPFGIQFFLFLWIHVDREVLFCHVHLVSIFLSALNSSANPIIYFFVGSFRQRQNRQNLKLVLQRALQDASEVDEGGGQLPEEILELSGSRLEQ
RGS4 block – inhibitors of human RGS4 | P49798 | HEK293 M3R/RGS4 inducible, Fluo-4 calcium flux; active compounds read high; triggered by carbachol at its EC20 | B-score at 10 µM | hit rate 0.45% among 310,000 | AID 463165;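 active = B-score, a plate-corrected calcium signal, over three deviations above library mean, with baseline fluorescence within five deviations of library mean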;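 note: RGS4 expression induced by doxycycline in cells with stable M3 receptor; B-score is computed from the integrated fluorescence ratio over baseline after carbachol; higher B-score means a larger calcium signal and so more RGS4 inhibition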
Target sequence (P49798 whole entry, looked up): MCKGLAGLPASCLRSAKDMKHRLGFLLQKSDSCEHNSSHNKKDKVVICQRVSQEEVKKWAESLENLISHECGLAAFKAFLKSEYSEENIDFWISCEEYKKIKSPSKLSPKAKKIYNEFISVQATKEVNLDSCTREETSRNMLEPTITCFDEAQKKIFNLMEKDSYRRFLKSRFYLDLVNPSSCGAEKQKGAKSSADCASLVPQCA
MrgX1 PAM – allosterically activates human MrgX1 receptor signaling; hit rate 0.63% among 310,000; B-score at 10 µM; AID 588675; MrgX1-HEK293, Fluo-4 calcium flux, FDSS; active compounds read high; Q96LB2;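 active = plate-corrected calcium response at least 3 library SD above typical, normal starting fluorescence, not activating the receptor alone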;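 note: compound read alongside a low EC10 to EC30 dose of BAM8-22 agonist; peak minus trough fluorescence over baseline measured at the second addition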
RGS4 act – RGS4 potentiation or activation; B-score at 10 µM; HEK293 M3R/inducible RGS4, carbachol calcium flux Fluo4; active compounds read low; hit rate 0.92% among 310,000;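 active = B-score of the integrated calcium signal more than 4 SD below the library mean, with starting fluorescence not abnormally high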;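 note: negative B-score means reduced calcium response which marks RGS4 activation or potentiation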
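System – HEK293 FlpIn-TREx cells, stable M3R, doxycycline-inducible RGS4 · Reagent – ECmax carbachol challenge · Times – compound preincubation 20 min at room temperature before agonist · Technique – Fluo4 fluorescence kinetic imaging of calcium · Measure – B score of integrated Fluo4 ratio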
MrgX1 ag – human MrgX1 receptor agonism, primary screen; Q96LB2; MrgX1-HEK293 cells, Fluo-4 calcium fluorescence, agonist mode; active compounds read high; B-score at 10 µM; hit rate 0.44% among 310,000;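 active = calcium response B-score plate-corrected fluorescence ratio at least 3 library SD, with starting fluorescence B-score inside 5 SD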
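System: HEK293 cells stably expressing human MrgX1 receptor; Dosing: test compound in the initial addition of three; Schedule: overnight plating, then 30 min 37 °C plus 30 min room-temperature dye loading; Detection: kinetic calcium dye fluorescence, Fluo-4 NW; Controls: per-plate positive and negative controls for Z′ factor.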
MrgX1 allo conf – reconfirmed allosteric activator of human MrgX1 receptor | shares compounds with MrgX1 PAM | MrgX1-HEK293, Fluo-4 calcium fluorescence, FDSS | activation (ratio percentage), % at 10 µM | hit rate 13% among 1,200;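 active = ratio at least 3 SD above the weak peptide control, stable starting fluorescence, no direct agonism earlier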;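 note: compound followed by low BAM8-22 agonist challenge near EC20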
MrgX1 ant reconf – reconfirmed antagonist of human MrgX1 receptor signaling; shares compounds with MrgX1 antagonist; MrgX1-HEK293, BAM8-22 calcium flux, Fluo-4; active compounds read low; remaining BAM8-22 calcium response % of control (active compounds read low), % at 10 µM; hit rate 19% among 2,300;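 active = remaining agonist calcium response no higher than 100% minus 3 SD of agonist-only control wells, with starting fluorescence near control levels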;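 note: agonist BAM8-22 given at a near maximal EC90 to ECmax level; peak minus minimum fluorescence divided by baseline after agonist addition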
HEK293 Ca flux – counter-screen for MrgX1 antagonists: effect in parental HEK293 cells | shares compounds with MrgX1 antagonist | Fluo-4 calcium fluorescence, FDSS | fluorescence ratio F(max-min)/F0 at 10 µM | hit rate 2% among 4,000;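 active = duplicate-averaged calcium fluorescence ratio at least three times the standard deviation of buffer wells, a nonspecific response in parental cells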
HEK293 Ca counter – activity in parental HEK293 cells without MrgX1; hit rate 0.4% among 4,000; fluorescence ratio F(max-min)/F0 at 10 µM; shares compounds with MrgX1 antagonist; parental HEK293 calcium flux, Fluo-4 fluorescence ratio; active compounds read high; AID 624114;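 active = calcium fluorescence ratio, averaged over duplicates, at least 3 SD of the buffer-well ratio, meaning a nonspecific response in receptor-free cells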;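 note: untransfected parental HEK293 lacking MrgX1 used as counterscreen for MrgX1 allosteric activators; fluorescence change taken during the second addition on a kinetic imager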
HEK293 Ca cntr2 – activity in parental HEK293 cells lacking MrgX1 receptor; shares compounds with MrgX1 antagonist; Fluo-4 calcium fluorescence (FDSS); active compounds read high; fluorescence ratio F(max-min)/F0 at 10 µM; hit rate 8.7% among 4,000; AID 624115;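 active = calcium fluorescence ratio at least three times the spread of buffer wells, meaning a non-specific response in parental cells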
Starred values were filed as active, the others as inactive; i = inactive; x = no result shown.

SMILES	MrgX1 antagonist	RGS4 block	MrgX1 PAM	RGS4 act	MrgX1 ag	MrgX1 allo conf	HEK293 Ca flux	HEK293 Ca counter	HEK293 Ca cntr2	others
CN(CCCNC(=O)CCc1cn(C)c2ccccc12)C1CCCCC1	i	i	i	i	i	x	x	x	x
O=C(NCc1nnc(SCC(=O)N2CCOCC2)o1)c1c(F)cccc1Cl	i	i	i	i	i	x	x	x	x
CCOC(=O)c1c(C)nc2c(c1-c1ccc(Cl)cc1)C(=O)CC(C)(C)C2	-4.8*	i	8.6*	i	i	i	i	i	i	MrgX1 ant reconf=i
O=C(Nc1ccc(Cl)cc1)[C@@H]1[C@@H]2C(=O)N(c3ccc(Cl)cc3)C(=O)[C@@H]2[C@H]2C=CC=NN21	i	i	i	i	i	x	x	x	x
Nc1ccc2c(c1)Oc1ccccc1C=C2	i	i	12*	i	i	i	i	i	46*
Cc1sc2ncnc(N3CCCC(C)C3)c2c1C (centres undefined)	i	i	28*	i	i	25%*	i	i	i
O=C1NN(c2ccccc2)C(=O)/C1=C/c1ccc(-c2ccc(C(=O)O)cc2)o1	i	i	i	i	i	x	x	x	x
CCN(CC)C(=O)c1cc2sc3ccccc3c2s1	i	i	9.1*	i	i	i	i	i	i
COc1ccccc1N1CCN(C(=O)CCCN2C(=O)c3cccc4cccc(c34)C2=O)CC1	i	i	i	i	i	x	x	x	x
O=[N+]([O-])c1cccc(-c2cn3nc(-c4ccccc4)c(-c4ccccc4)nc3n2)c1	i	i	i	i	i	x	x	x	x
COc1ccc(CCn2c(N)c(C(=O)NCc3ccco3)c3nc4ccccc4nc32)cc1	i	i	i	i	i	x	x	x	x
CCN(CC)S(=O)(=O)c1ccc2nc(SC)sc2c1	i	i	13*	i	i	i	i	i	i
Nc1cc(Nc2ccc(Br)cc2)nc(N)n1	-8.6*	i	7.5*	i	i	i	i	i	i	MrgX1 ant reconf=i
CCc1ccc(OC(=O)Nc2ccccc2)cc1	i	i	i	i	i	x	x	x	x
O=S(=O)(NCc1ccccc1)c1cccs1	i	i	i	i	i	x	x	x	x
CC1CCc2c(C(=O)Nc3ccccn3)csc2C1 (centres undefined)	i	i	8.3*	i	i	i	i	i	i
Cc1ccccc1NC(=O)C12CC3CCC1(C)C3(C)CO2 (centres undefined)	i	i	6.9*	i	i	i	i	i	i
NC(=O)C1CCN(CC(=O)Nc2cccc(C(=O)Nc3cccc(C(F)(F)F)c3)c2)CC1	-7*	i	i	i	i	x	i	i	i	MrgX1 ant reconf=84%*
S=C(Nc1ccc(Cl)cc1)NC1CC2CCC(C1)N2Cc1ccccc1 (centres undefined)	i	i	i	i	i	x	x	x	x
COc1cc(C=C2C(=O)OC(c3ccccc3)OC2=O)cc(Br)c1O (centres undefined)	i	i	i	i	i	x	x	x	x
COc1ccc(NC(=O)CSc2ccccn2)cc1OC	-4.8*	i	i	i	i	x	i	i	i	MrgX1 ant reconf=i
Cc1ccc(OCc2n[nH]c(=S)n2-c2ccc(Br)cc2)cc1	i	i	7.6*	i	i	i	i	i	i
